Data published in ChEMBL document CHEMBL1153135, “Reaction of naphthoquinones with substituted nitromethanes. Facile synthesis and antifungal activity of naphtho[2,3-d]isoxazole-4,9-diones” (2010).
Values after ≈ are worked out from the molar mass of the structure shown.

Columns and labels:
Assay type in all cases: functional
Candida parapsilosis [1] = assay: Antifungal activity against Candida parapsilosis PYCC 2545 after 48 hrs; conditions: Lodderomyces parapsilosis, PYCC 2545, 48 h
In short: (§1)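 Broth microdilution after modified CLSI M27-A in SG minimal medium (yeast nitrogen base without amino acids, 2% glucose). Compounds dissolved in DMSO (1 mg/mL), diluted 10-fold in SG, then 30 final concentrations from 97.5 to 0.0025 µg/mL. About 5 × 10³ cells/well, in triplicate. Incubated at 30 °C for 48 h, OD 655 nm read as % of DMSO control; MIC50 by probit analysis of mean values.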

Nakaseomyces glabratus = assay: Antifungal activity against Candida glabrata PYCC 2418 after 48 hrs; conditions: PYCC 2418, 48 h; in short: as §1
Candida albicans [2] = assay: Antifungal activity against Candida albicans PYCC 3436 after 48 hrs; conditions: PYCC 3436, 48 h; in short: as §1
Candida parapsilosis [3] = assay: Antifungal activity against Candida parapsilosis ATCC 22019 after 48 hrs; conditions: Lodderomyces parapsilosis, ATCC 22019, 48 h; in short: as §1
Candida albicans [4] = assay: Antifungal activity against Candida albicans ATCC 90028 after 48 hrs; conditions: ATCC 90028, 48 h; in short: as §1
Pichia kudriavzevii = assay: Antifungal activity against Candida krusei PYCC 3341 after 48 hrs; conditions: PYCC 3341, 48 h; in short: as §1

Row | SMILES | MIC50 (Candida parapsilosis [1]) [µM] | MIC50 (Nakaseomyces glabratus) [µM] | MIC50 (Candida albicans [2]) [µM] | MIC50 (Candida parapsilosis [3]) [µM] | MIC50 (Candida albicans [4]) [µM] | MIC50 (Pichia kudriavzevii) [µM]
1 | CCOC1=C(Cl)C(=O)c2ccccc2C1=O | 48.3 (≈ 11.4 µg/mL) | 3.8 (≈ 0.899 µg/mL) | 9.5 (≈ 2.25 µg/mL) | 40.4 (≈ 9.56 µg/mL) | 202 (≈ 47.9 µg/mL) | 3.9 (≈ 0.923 µg/mL)
2 | COC1=C(Cl)C(=O)c2ccccc2C1=O | 5.3 (≈ 1.18 µg/mL) | 16.7 (≈ 3.72 µg/mL) | 10.4 (≈ 2.32 µg/mL) | 4.7 (≈ 1.05 µg/mL) | 73.9 (≈ 16.5 µg/mL) | 4.6 (≈ 1.02 µg/mL)
3 | CCOC(=O)CC1=C(Br)C(=O)c2ccccc2C1=O | 1.1 (≈ 0.355 µg/mL) | 12 (≈ 3.88 µg/mL) | 0.9 (≈ 0.291 µg/mL) | 3.2 (≈ 1.03 µg/mL) | 4.5 (≈ 1.45 µg/mL) | –
4 | O=C1c2ccccc2C(=O)c2c(S(=O)(=O)c3ccccc3)noc21 | 1.6 (≈ 0.543 µg/mL) | 1.5 (≈ 0.509 µg/mL) | 2.5 (≈ 0.848 µg/mL) | 6.1 (≈ 2.07 µg/mL) | 56.7 (≈ 19.2 µg/mL) | 9.7 (≈ 3.29 µg/mL)
5 | CCOC(=O)c1noc2c1C(=O)c1ccccc1C2=O | 0.6 (≈ 0.163 µg/mL) | 0.6 (≈ 0.163 µg/mL) | 1.8 (≈ 0.488 µg/mL) | 1.7 (≈ 0.461 µg/mL) | 11.5 (≈ 3.12 µg/mL) | 2.3 (≈ 0.624 µg/mL)
6 | O=C(c1ccccc1)c1noc2c1C(=O)c1ccccc1C2=O | 13.2 (≈ 4 µg/mL) | 47.6 (≈ 14.4 µg/mL) | 1.6 (≈ 0.485 µg/mL) | 3.3 (≈ 1 µg/mL) | 71.2 (≈ 21.6 µg/mL) | 21.2 (≈ 6.43 µg/mL)
7 | COC(=O)c1noc2c1C(=O)c1ccccc1C2=O | 1.3 (≈ 0.334 µg/mL) | 2.6 (≈ 0.669 µg/mL) | 0.7 (≈ 0.18 µg/mL) | 1.8 (≈ 0.463 µg/mL) | 12.2 (≈ 3.14 µg/mL) | 2.4 (≈ 0.617 µg/mL)
8 | C[C@@H]1[C@H](O)[C@@H](C)/C=C/C=C/C=C/C=C/C=C/C=C/C=C/[C@H](O[C@@H]2O[C@H](C)[C@@H](O)[C@H](N)[C@@H]2O)C[C@@H]2O[C@](O)(C[C@@H](O)C[C@@H](O)[C@H](O)CC[C@@H](O)C[C@@H](O)CC(=O)O[C@H]1C)C[C@H](O)[C@H]2C(=O)O [AMPHOTERICIN B] | 0.5 (≈ 0.462 µg/mL) | 0.4 (≈ 0.37 µg/mL) | 0.5 (≈ 0.462 µg/mL) | 0.5 (≈ 0.462 µg/mL) | 1.2 (≈ 1.11 µg/mL) | 1 (≈ 0.924 µg/mL)
